Measured values: ChEMBL document CHEMBL2163220 (J Med Chem, 2012)
Activity calls are given as the source filed them. The calls are words filed in the database; no cut-off is given here.

Assays:
[1] = target: T1, Glucocorticoid receptor (Homo sapiens) (UniProt P04150); assay: Agonist activity at glucocorticoid receptor expressed in human PC3 cells assessed as stimulation of receptor transactivation at 1 uM by luciferase reporter gene assay; assay type: functional, cell-based; conditions: PC-3
T1 sequence (whole entry): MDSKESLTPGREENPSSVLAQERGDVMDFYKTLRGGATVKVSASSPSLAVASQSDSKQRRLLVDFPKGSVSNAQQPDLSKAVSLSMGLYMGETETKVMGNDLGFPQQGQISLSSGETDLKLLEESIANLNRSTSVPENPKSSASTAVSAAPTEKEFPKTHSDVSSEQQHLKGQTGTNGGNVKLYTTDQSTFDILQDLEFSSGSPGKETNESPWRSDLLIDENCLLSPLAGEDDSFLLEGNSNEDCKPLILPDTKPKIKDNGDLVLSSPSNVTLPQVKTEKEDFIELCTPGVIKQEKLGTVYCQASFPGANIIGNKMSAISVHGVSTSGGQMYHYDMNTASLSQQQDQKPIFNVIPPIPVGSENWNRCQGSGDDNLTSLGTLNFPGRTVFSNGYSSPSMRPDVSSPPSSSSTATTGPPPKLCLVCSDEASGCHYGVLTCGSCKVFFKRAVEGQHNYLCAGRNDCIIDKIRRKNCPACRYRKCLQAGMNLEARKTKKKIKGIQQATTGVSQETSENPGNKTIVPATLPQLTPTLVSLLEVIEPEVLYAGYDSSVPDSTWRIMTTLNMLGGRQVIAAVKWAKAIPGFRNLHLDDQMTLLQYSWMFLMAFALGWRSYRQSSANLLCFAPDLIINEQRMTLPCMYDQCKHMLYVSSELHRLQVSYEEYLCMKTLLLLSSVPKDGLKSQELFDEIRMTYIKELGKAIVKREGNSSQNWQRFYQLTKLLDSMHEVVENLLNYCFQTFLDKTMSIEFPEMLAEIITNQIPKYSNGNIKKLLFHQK
In short: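 PC-3 cells express GR endogenously and were transfected only with the MMTV-luc reporter. Compound tested at 1 μM, alone or against transactivation induced by 10 nM dexamethasone. Read-out was luciferase reporter activity.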

[2] = target: T2, Androgen receptor (Homo sapiens) (UniProt P10275); assay: Antagonist activity at androgen receptor expressed in human PC3 cells assessed as reduction in DHT-induced receptor transactivation at 0.1 to 1 uM by luciferase reporter gene assay; assay type: functional, cell-based; conditions: PC-3
T2 sequence (whole entry): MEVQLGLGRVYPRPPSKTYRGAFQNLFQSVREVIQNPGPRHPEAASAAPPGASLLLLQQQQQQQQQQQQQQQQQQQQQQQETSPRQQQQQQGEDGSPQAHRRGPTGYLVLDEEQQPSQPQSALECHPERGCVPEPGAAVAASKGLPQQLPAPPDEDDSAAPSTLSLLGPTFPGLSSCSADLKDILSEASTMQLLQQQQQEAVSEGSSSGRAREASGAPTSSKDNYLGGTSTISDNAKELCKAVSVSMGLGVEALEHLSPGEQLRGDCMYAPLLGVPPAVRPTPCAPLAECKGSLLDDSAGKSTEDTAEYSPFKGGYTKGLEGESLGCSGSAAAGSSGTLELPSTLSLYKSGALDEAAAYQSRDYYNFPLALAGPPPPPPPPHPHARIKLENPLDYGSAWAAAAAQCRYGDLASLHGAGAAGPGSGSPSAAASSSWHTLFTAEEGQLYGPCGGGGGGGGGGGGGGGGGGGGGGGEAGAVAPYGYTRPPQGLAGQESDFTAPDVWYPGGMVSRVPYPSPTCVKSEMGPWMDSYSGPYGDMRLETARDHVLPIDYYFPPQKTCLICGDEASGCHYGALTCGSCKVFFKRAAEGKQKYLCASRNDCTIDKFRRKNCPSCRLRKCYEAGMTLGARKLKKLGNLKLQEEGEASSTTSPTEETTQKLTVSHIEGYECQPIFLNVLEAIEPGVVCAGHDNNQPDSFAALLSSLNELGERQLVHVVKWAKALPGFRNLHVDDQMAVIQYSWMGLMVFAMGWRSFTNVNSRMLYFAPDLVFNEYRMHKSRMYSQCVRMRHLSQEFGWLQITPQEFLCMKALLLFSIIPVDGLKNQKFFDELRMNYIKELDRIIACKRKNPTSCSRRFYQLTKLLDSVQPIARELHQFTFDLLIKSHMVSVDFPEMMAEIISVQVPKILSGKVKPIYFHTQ
In short: (§1)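 Full-length wild-type or mutant AR plasmid transiently transfected into PC-3 cells with MMTV-luc and Renilla luciferase reporters. Cells treated with DMSO vehicle or compound at 0.1 and 1 μM, alone or with 0.1 nM DHT. Luciferase read as relative luciferase units. Run in triplicate.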

PC-3 = assay: Agonist activity at androgen receptor T887A mutant expressed in human PC3 cells assessed as stimulation of receptor transactivation at 0.1 to 1 uM by luciferase reporter gene assay; assay type: functional, cell-based; in short: as §1
[3] = target: T2, Androgen receptor (Homo sapiens); assay: Antagonist activity at androgen receptor in human LNCaP cells assessed as increase in Maspin promoter activity by luciferase reporter gene assay; assay type: functional, cell-based
In short: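 LNCaP cells carrying a maspin promoter-luciferase reporter were treated with compound and read by luciferase activity, in triplicate.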

[4] = target: T2, Androgen receptor (Homo sapiens); assay: Antagonist activity at androgen receptor in human LNCaP cells assessed as reduction in DHT-induced PSA expression incubated for 24 hrs by RT-PCR
[5] = target: T2, Androgen receptor (Homo sapiens); assay: Agonist activity at androgen receptor expressed in human PC3 cells assessed as stimulation of receptor transactivation at 0.1 to 1 uM by luciferase reporter gene assay; assay type: functional, cell-based; conditions: PC-3; in short: as §1

- Activity [1]: inactive
- Activity [2]: Active
- Activity [3]: Dose-dependent effect
- Activity [4]: Dose-dependent effect
- Activity [5]: inactive
Structure (SMILES): Cc1coc2c1C(=O)C(=O)c1c-2ccc2c1CCCC2(C)C [TANSHINONE IIA]
- Activity (PC-3): inactive
